Test results: ChEMBL document CHEMBL1122368, “Synthesis and antihypertensive activity of some new quinazoline derivatives” (1983)

System: Rattus norvegicus
Assay: Antihypertensive activity as fall in systolic blood pressure after 3 hr of 10 uM/kg po dosing in Spontaneously hypertensive rats.
Type: functional, Artery
Settings: not given
Outline: (§1)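 Conscious spontaneously hypertensive rats dosed by gavage, about 1 mL/rat. Systolic pressure recorded by tail-cuff after warming the rats 30 min at 36 °C. Fall in systolic BP (mmHg) read versus control values; listed values are significant decreases (p ≤ 0.05), otherwise marked NS. Baseline systolic pressure 175–190 mmHg across experiments.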

Compared with `COc1cc2nc(N3CCC(C(O)C4CCCCC4)CC3)nc(N)c2cc1OC.Cl` (configuration not stated), `COc1cc2nc(N3CCC(C(=O)N4CCCCCCC4)CC3)nc(N)c2cc1OC.Cl` is lower in “Decrease in SBP” value: 30 mmHg for the first, 29 mmHg for the second.

With `CCCCC(=O)C1CCN(c2nc(N)c3cc(OC)c(OC)cc3n2)CC1.Cl` the “Decrease in SBP” value was 36 mmHg.

System: Rattus norvegicus
Assay: Hypotensive activity in anesthetized rats, dose that produced a 30% fall in mean blood pressure after 30 minutes
Type: functional
Settings: not given
Outline: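 Normotensive rats under urethane anaesthesia, arterial pressure recorded, femoral vein cannulated. Dosing iv in rising doses (0.01, 0.1, 1, 10 μmol/kg) at 30-min intervals, 1 mL/kg over 2 min; solvent controls; colonic temperature 38.0 ± 0.3 °C. Fall in pressure read 30 min after injection. ED30 is the dose (μmol/kg) giving a 30% fall in mean blood pressure.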

First: COc1cc2nc(N3CCC(C(O)C4CCCCC4)CC3)nc(N)c2cc1OC.Cl (configuration not stated)
Second: COc1cc2nc(N3CCC(C(=O)N4CCCCCCC4)CC3)nc(N)c2cc1OC.Cl
The ED30 of the first is higher: 0.1 µM/kg for the first, 0.05 µM/kg for the second.

`CCCCC(=O)C1CCN(c2nc(N)c3cc(OC)c(OC)cc3n2)CC1.Cl` gave an ED30 of 0.06 µM/kg.

System: Rattus norvegicus
Assay: Antihypertensive activity as fall in systolic blood pressure after 5 h of 100 umol/kg po dosing in Spontaneously hypertensive rats.
Type: functional, Artery
Settings: not given
Outline: as §1

`COc1cc2nc(N3CCC(C(=O)N4CCCCCCC4)CC3)nc(N)c2cc1OC.Cl` was tested, and the “Decrease in SBP” value was 83 mmHg.

System: Rattus norvegicus
Assay: Antihypertensive activity as fall in systolic blood pressure after 1 hr of 10 uM/kg po dosing in Spontaneously hypertensive rats.
Type: functional, Artery
Settings: not given
Outline: as §1

First: COc1cc2nc(N3CCC(C(O)C4CCCCC4)CC3)nc(N)c2cc1OC.Cl (configuration not stated)
Second: COc1cc2nc(N3CCC(C(=O)N4CCCCCCC4)CC3)nc(N)c2cc1OC.Cl
The “Decrease in SBP” value of the first is lower: 25 mmHg for the first, 29 mmHg for the second.

In the case of `CCCCC(=O)C1CCN(c2nc(N)c3cc(OC)c(OC)cc3n2)CC1.Cl`, the “Decrease in SBP” value is reported as 40 mmHg.

System: Rattus norvegicus
Assay: Antihypertensive activity as fall in systolic blood pressure after 3 hr of 1 umol/kg po dosing in Spontaneously hypertensive rats;NS means nonsignificant change in blood pressure.
Type: functional, organism-based
Settings: Artery
Outline: as §1

For `COc1cc2nc(N3CCC(C(=O)N4CCCCCCC4)CC3)nc(N)c2cc1OC.Cl`, the “Decrease in SBP” value was “Not significant”.

System: Rattus norvegicus
Assay: Antihypertensive activity as fall in systolic blood pressure after 3 h of 100 umol/kg po dosing in Spontaneously hypertensive rats.
Type: functional, Artery
Settings: not given
Outline: as §1

With `COc1cc2nc(N3CCC(C(=O)N4CCCCCCC4)CC3)nc(N)c2cc1OC.Cl` the “Decrease in SBP” value was 66 mmHg.

System: Rattus norvegicus
Assay: Antihypertensive activity as fall in systolic blood pressure after 1 h of 1 umol/kg po dosing in Spontaneously hypertensive rats.
Type: functional, Artery
Settings: not given
Outline: as §1

Compared with `COc1cc2nc(N3CCC(C(O)C4CCCCC4)CC3)nc(N)c2cc1OC.Cl` (configuration not stated), `COc1cc2nc(N3CCC(C(=O)N4CCCCCCC4)CC3)nc(N)c2cc1OC.Cl` is lower in “Decrease in SBP” value: 12 mmHg for the first, 11 mmHg for the second.

For `CCCCC(=O)C1CCN(c2nc(N)c3cc(OC)c(OC)cc3n2)CC1.Cl`, the “Decrease in SBP” value was 13 mmHg.

System: Rattus norvegicus
Assay: Antihypertensive activity as fall in systolic blood pressure after 1 hr of 100 umol/kg po dosing in Spontaneously hypertensive rats.
Type: functional, Artery
Settings: not given
Outline: as §1

For `COc1cc2nc(N3CCC(C(=O)N4CCCCCCC4)CC3)nc(N)c2cc1OC.Cl`, the “Decrease in SBP” value was 52 mmHg.

System: Rattus norvegicus
Assay: Antihypertensive activity as fall in systolic blood pressure after 5 h of 1 umol/kg po dosing in Spontaneously hypertensive rats;NS means nonsignificant change in blood pressure.
Type: functional, organism-based
Settings: Artery
Outline: as §1

With `COc1cc2nc(N3CCC(C(=O)N4CCCCCCC4)CC3)nc(N)c2cc1OC.Cl` the “Decrease in SBP” value was “Not significant”.
In the case of `CCCCC(=O)C1CCN(c2nc(N)c3cc(OC)c(OC)cc3n2)CC1.Cl`, the “Decrease in SBP” value is reported as “Not significant”.

System: Rattus norvegicus
Assay: Antihypertensive activity as fall in systolic blood pressure after 3 hr of 1 umol/kg po dosing in Spontaneously hypertensive rats.
Type: functional, Artery
Settings: not given
Outline: as §1

First: COc1cc2nc(N3CCC(C(O)C4CCCCC4)CC3)nc(N)c2cc1OC.Cl (configuration not stated)
Second: CCCCC(=O)C1CCN(c2nc(N)c3cc(OC)c(OC)cc3n2)CC1.Cl
The “Decrease in SBP” value of the first is higher: 17 mmHg for the first, 14 mmHg for the second.

System: Rattus norvegicus
Assay: Antihypertensive activity as fall in systolic blood pressure after 5 hr of 1 umol/kg po dosing in Spontaneously hypertensive rats.
Type: functional, Artery
Settings: not given
Outline: as §1

With `COc1cc2nc(N3CCC(C(O)C4CCCCC4)CC3)nc(N)c2cc1OC.Cl` (configuration not stated) the “Decrease in SBP” value was 19 mmHg.

System: Rattus norvegicus
Assay: Antihypertensive activity as fall in systolic blood pressure after 5 hr of 10 uM/kg po dosing in Spontaneously hypertensive rats.
Type: functional, Artery
Settings: not given
Outline: as §1

Compared with `COc1cc2nc(N3CCC(C(O)C4CCCCC4)CC3)nc(N)c2cc1OC.Cl` (configuration not stated), `COc1cc2nc(N3CCC(C(=O)N4CCCCCCC4)CC3)nc(N)c2cc1OC.Cl` is lower in “Decrease in SBP” value: 38 mmHg for the first, 26 mmHg for the second.

`CCCCC(=O)C1CCN(c2nc(N)c3cc(OC)c(OC)cc3n2)CC1.Cl` was tested, and the “Decrease in SBP” value was 27 mmHg.

System: Rattus norvegicus
Assay: Hypotensive activity in anesthetized rats, dose that produced a 30% fall in mean blood pressure
Type: functional
Settings: not given
Outline: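 Normotensive rats under urethane anaesthesia, arterial pressure recorded, femoral vein cannulated. Dosing iv in rising doses (0.01, 0.1, 1, 10 μmol/kg) at 30-min intervals, 1 mL/kg over 2 min; solvent-treated controls. Colonic temperature held at 38.0 ± 0.3 °C. Effect read at its maximum, 1–5 min after injection. ED30 is the dose (μmol/kg) giving a 30% fall in mean blood pressure.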

First: COc1cc2nc(N3CCC(C(O)C4CCCCC4)CC3)nc(N)c2cc1OC.Cl (configuration not stated)
Second: COc1cc2nc(N3CCC(C(=O)N4CCCCCCC4)CC3)nc(N)c2cc1OC.Cl
The ED30 of the first is higher: 0.06 µM/kg for the first, 0.02 µM/kg for the second.

`CCCCC(=O)C1CCN(c2nc(N)c3cc(OC)c(OC)cc3n2)CC1.Cl` was tested, and the ED30 was 0.03 µM/kg.
